Assay [1] deals with Rattus norvegicus. Nature of the assay: Antidiuretic effect measured as increase in osmolality over control in water-loaded Sprague-Dawley rat at 10 mg/kg, po. Type of assay: functional, Urine. The gist of the method: (§1)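 Conscious water-loaded rats dosed orally; 30 min later stomachs gavaged with deionized water, 30 mL/kg. Urine collected over 4 h for volume; osmolality by cryoscopic osmometer; Na+, K+, Cl- by ion-selective electrodes. Expressed as percent change versus control at the stated dose (screening dose 10 mg/kg po).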

In assay [2] the target is T1, Vasopressin V1a receptor (Homo sapiens, UniProt P37288). As to the kind of experiment: Displacement of [3H]AVP from human V1a receptor expressed in CHO cells at 1 uM. Format: cell-based. In general terms: Loss of bound radioactivity is the signal in a displacement assay; it reports binding, not function.
Target sequence in this assay (P37288 whole entry, looked up): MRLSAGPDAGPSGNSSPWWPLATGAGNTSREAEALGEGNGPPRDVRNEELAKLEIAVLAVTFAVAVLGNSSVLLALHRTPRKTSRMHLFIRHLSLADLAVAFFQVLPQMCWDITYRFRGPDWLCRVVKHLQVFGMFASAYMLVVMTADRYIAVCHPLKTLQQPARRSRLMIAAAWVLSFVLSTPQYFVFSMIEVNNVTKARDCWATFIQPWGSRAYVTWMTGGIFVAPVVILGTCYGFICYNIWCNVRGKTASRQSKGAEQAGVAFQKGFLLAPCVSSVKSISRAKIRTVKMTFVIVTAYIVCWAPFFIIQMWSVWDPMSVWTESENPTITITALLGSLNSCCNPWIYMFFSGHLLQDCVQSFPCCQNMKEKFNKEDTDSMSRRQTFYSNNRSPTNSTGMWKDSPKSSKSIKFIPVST
The target in assay [3] is T2, Vasopressin V2 receptor (Homo sapiens, UniProt P30518). As to the kind of experiment: Displacement of [3H]AVP from human V2 receptor transfected in LV2 cells. Format: cell-based. A digest of the protocol:
(§2)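 Inhibition of [3H]AVP binding to membranes from CHO cells expressing human V1a receptors or from LV2 cells transfected with human V2 receptors; IC50 values are means of two to five (or three) experiments.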

Assay [4] relates to Rattus norvegicus. Nature of the assay: Antidiuretic effect measured as decrease in urine volume over control in water-loaded Sprague-Dawley rat at 10 mg/kg, po. Type of assay: functional. Particulars: for Activity: dose 10 mg/kg; for ED50: Rattus norvegicus, Sprague-Dawley, Urine. On the set-up: Activity: scale not given: the % may be the effect or the level left. The gist of the method: as §1

Assay [5] addresses T1, Vasopressin V1a receptor. As to the kind of experiment: Displacement of [3H]AVP from human V1a receptor expressed in CHO cell membrane at 10 uM. Type of assay: cell membranes.
Target sequence in this assay (P37288 whole entry, looked up): as above
In assay [6] the target is T2, Vasopressin V2 receptor. As to the kind of experiment: Displacement of [3H]AVP from human V2 receptor transfected in LV2 cells at 300 nM. Type of assay: cell-based. A digest of the protocol: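 Inhibition of [3H]AVP binding to membranes of LV2 cells transfected with human V2 receptors, reported as percent inhibition at 300 nM.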
The target in assay [7] is T1, Vasopressin V1a receptor. As to the kind of experiment: Displacement of [3H]AVP from human V1a receptor expressed in CHO cells. Format: cell-based. The gist of the method:
as §2
Target sequence in this assay (P37288 whole entry): as the sequence (P37288 whole entry, looked up) above

Assay [8] has as its target Vasopressin V1a receptor (Rattus norvegicus) (UniProt P30560). Nature of the assay: Agonist activity at V1a receptor indicated by production of contractions in rat tail arteries. Format: functional, tissue-based.
Assay [9] deals with T3, Oxytocin receptor (Rattus norvegicus) (UniProt P70536).
T3 sequence (whole entry): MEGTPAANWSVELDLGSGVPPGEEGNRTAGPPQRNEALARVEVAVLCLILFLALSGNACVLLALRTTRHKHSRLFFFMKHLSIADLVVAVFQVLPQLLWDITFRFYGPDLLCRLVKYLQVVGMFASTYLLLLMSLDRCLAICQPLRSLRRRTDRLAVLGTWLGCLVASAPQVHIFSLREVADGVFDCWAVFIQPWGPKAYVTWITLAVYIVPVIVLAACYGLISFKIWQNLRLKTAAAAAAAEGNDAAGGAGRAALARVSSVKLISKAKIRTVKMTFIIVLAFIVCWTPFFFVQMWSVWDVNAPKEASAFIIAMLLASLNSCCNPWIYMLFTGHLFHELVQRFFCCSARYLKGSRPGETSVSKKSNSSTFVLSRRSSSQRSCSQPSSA
As to the kind of experiment: Agonist activity at OT receptor indicated by production of contractions in rat uterine strips. Type of assay: functional.

In assay [10] the target is Vasopressin V1a receptor (Rattus norvegicus, UniProt P30560). Nature of the assay: Antagonism of AVP-induced response at V1a receptor in isolated rat tail arteries. Type of assay: functional, tissue-based.
Chain of Vasopressin V1a receptor (Rattus norvegicus, UniProt P30560) (P30560 whole entry): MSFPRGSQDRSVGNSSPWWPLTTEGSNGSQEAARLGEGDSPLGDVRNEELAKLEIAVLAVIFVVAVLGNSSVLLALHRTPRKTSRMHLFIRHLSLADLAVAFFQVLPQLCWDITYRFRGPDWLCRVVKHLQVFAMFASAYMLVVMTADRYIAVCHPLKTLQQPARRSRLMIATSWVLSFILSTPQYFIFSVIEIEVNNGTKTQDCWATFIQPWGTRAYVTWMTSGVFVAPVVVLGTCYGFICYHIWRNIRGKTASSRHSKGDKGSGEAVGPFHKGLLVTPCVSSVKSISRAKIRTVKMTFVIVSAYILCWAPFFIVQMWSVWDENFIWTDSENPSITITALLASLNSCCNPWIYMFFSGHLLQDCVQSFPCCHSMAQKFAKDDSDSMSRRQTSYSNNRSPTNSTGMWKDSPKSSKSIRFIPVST
The next assay concerns the target T4, Oxytocin receptor (Rattus norvegicus, UniProt P70536).
T4 sequence (P70536 whole entry): T3 sequence (whole entry)
As to the kind of experiment: Antagonism of OT-induced response at OT receptor in rat uterine strips. Type of assay: functional.

In assay [11] the target is T2, Vasopressin V2 receptor. As to the kind of experiment: Binding to human V2 receptor expressed in LV2 cells by cAMP production. Format: functional, cell-based. For orientation: Cyclic AMP is a second messenger, typically raised through Gs and lowered through Gi signalling.
Assay [12] concerns the target T1, Vasopressin V1a receptor. As to the kind of experiment: Displacement of [3H]AVP from human V1a receptor expressed in CHO cells at 0.1 uM. Type of assay: cell-based.
Target sequence in this assay (P37288 whole entry, looked up): as the sequence (P37288 whole entry, looked up) above

The values below come from ChEMBL document CHEMBL1149468, “Pyridobenzodiazepines: a novel class of orally active, vasopressin V2 receptor selective agonists” (Bioorg Med Chem Lett, 2006).

Calls of active or inactive are those of the source. The rule behind the calls is not given here. Bridge positions count the residues as written; N and C are the ends. Square brackets hold non-standard residues; d marks the D form. Peptide text beside a SMILES is read from it. Orn = NCCC[C@H](N)C(=O)O; Mpa = O=C(O)CCS A value given as a limit tells only on which side of the number the result lay.

T2 sequence (P30518 whole entry): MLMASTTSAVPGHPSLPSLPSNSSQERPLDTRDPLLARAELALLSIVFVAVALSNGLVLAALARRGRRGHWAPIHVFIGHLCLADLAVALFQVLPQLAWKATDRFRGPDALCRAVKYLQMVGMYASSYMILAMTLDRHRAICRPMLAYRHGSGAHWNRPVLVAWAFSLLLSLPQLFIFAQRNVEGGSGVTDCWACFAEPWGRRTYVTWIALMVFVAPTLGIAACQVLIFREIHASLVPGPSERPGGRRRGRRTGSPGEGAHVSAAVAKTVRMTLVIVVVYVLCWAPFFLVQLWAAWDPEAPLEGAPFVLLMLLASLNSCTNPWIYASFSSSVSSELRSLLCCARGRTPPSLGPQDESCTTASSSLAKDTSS
Chain of Vasopressin V1a receptor (Rattus norvegicus) (P30560 whole entry, looked up): as the sequence (P30560 whole entry) above

One may read the inhibition as the relative decrease from the control value, in per cent. What is called IC50 is the concentration that gives 50% inhibition. As for `Cc1ccn(-c2ccc(C(=O)N3Cc4cccnc4Nc4ccccc43)c(Cl)c2)n1`, the results for the Activity with Rattus norvegicus [1] and in the assay on Rattus norvegicus [4] were 172% and 80%, respectively. The inhibition at Vasopressin V1a receptor [2] was found to be 38%. At Vasopressin V2 receptor [3], this compound showed an IC50 of 91.5 nM.
Turning to `Cc1ccn(-c2ccc(C(=O)N3Cc4cccnc4N(C)c4ccccc43)c(C(F)(F)F)c2)n1`, the Activity with Rattus norvegicus [1] amounted to 198%; in the assay with Rattus norvegicus [4], 72%. Also, the figures for the inhibition at Vasopressin V1a receptor [5] and on Vasopressin V2 receptor [6] were 32% and 10%, respectively.
Regarding `CC(C)(C)c1ccn(-c2ccc(C(=O)N3Cc4cccnc4Nc4ccccc43)c(C(F)(F)F)c2)n1`, the Activity in the assay on Rattus norvegicus [1] was -7%; in the assay on Rattus norvegicus [4], 6%. For the same compound, the inhibition on Vasopressin V2 receptor [6] came to 26%.
Turning to `Cc1ccn(-c2ccc(C(=O)N3Cc4cccnc4Nc4ccccc43)c(Br)c2)n1`, the Activity came to 247% with Rattus norvegicus [1] and 85% with Rattus norvegicus [4]. Further, the inhibition at Vasopressin V1a receptor [2] turned out to be 30%. For the same compound, the IC50 on Vasopressin V2 receptor [3] came to 296 nM.
Turning to `O=C(c1ccc(-n2ccc(-c3ccncc3)n2)cc1Br)N1Cc2cccnc2Nc2ccccc21`, the Activity worked out at 11% in the assay with Rattus norvegicus [1] and 24% with Rattus norvegicus [4]. At Vasopressin V2 receptor [6], the inhibition was 26%.
Consider `Cn1ccc(-c2ccc(C(=O)N3Cc4cccnc4Nc4ccccc43)c(Cl)c2)n1`, for which the figures for the Activity in the assay on Rattus norvegicus [1] and in the assay with Rattus norvegicus [4] were 134% and 76%, respectively. The results for the IC50 at Vasopressin V1a receptor [7] and on Vasopressin V2 receptor [3] were 1780 nM and 183 nM, respectively.
For orientation: EC50 means the concentration giving half of the maximal effect. For orientation: ED50 means the dose at which the effect has come halfway, by size or by number of responders. As to `Cc1ccn(-c2ccc(C(=O)N3Cc4cccnc4Nc4ccccc43)c(C(F)(F)F)c2)n1`, the result in assay [8] and in [9] was inactive. Further, the IC50 was over 30000 nM at Vasopressin V1a receptor [10], 1260 nM against Oxytocin receptor, 5950 nM at Vasopressin V1a receptor [7] and 493 nM on Vasopressin V2 receptor [3]. Further, the Activity was determined as 239% with Rattus norvegicus [1] and 87% in the assay on Rattus norvegicus [4]. On Vasopressin V2 receptor [11], this compound registered an EC50 of 1.67 nM. In addition, the ED50 in the assay on Rattus norvegicus [4] stood at 0.1 mg/kg.
In the case of `Cc1ccn(-c2ccc(C(=O)N3Cc4cccn4Cc4ccccc43)c(Cl)c2)n1`, the Activity in the assay on Rattus norvegicus [1] was determined as 286%; with Rattus norvegicus [4] it was 74%. The compound further gave an EC50 on Vasopressin V2 receptor [11] of 0.74 nM. In addition, the IC50 at Vasopressin V1a receptor [7] amounted to 778 nM; on Vasopressin V2 receptor [3], 80 nM. In addition, the ED50 in the assay on Rattus norvegicus [4] was 0.14 mg/kg.
Turning to `O=C(c1ccc(-n2ccc(C(F)(F)F)n2)cc1Cl)N1Cc2cccnc2Nc2ccccc21`, the Activity with Rattus norvegicus [1] came out at 162%; in the assay with Rattus norvegicus [4], 72%. For the same compound, the inhibition at Vasopressin V2 receptor [6] came out at 13%.
Taken in the same sequence, the figures for `O=C(c1ccc(-n2ccc(C(F)(F)F)n2)cc1C(F)(F)F)N1Cc2cccnc2Nc2ccccc21` were 183%, 69% and -7%.
As for `CN1c2ccccc2N(C(=O)c2ccc(-c3ccn(C)n3)cc2Cl)Cc2cccnc21`, the Activity in the assay on Rattus norvegicus [1] is given as -11%; with Rattus norvegicus [4] it was 10%.
Take `CCOc1ccc(C[C@H]2NC(=O)CCSSC[C@@H](C(=O)N3CCC[C@H]3C(=O)N[C@@H](CCCN)C(=O)NCC(N)=O)NC(=O)[C@H](CC(N)=O)NC(=O)[C@H]([C@@H](C)O)NC(=O)[C@H]([C@@H](C)CC)NC2=O)cc1` [ATOSIBAN] ([Mpa][dY](Et)ITNCP[Orn]G-NH2; disulfide 1-6): the IC50 at Oxytocin receptor worked out at 12 nM.
Take `Cc1ccnn1-c1ccc(C(=O)N2Cc3cccnc3Nc3ccccc32)c(C(F)(F)F)c1`: the Activity in the assay with Rattus norvegicus [1] was determined as 4%; with Rattus norvegicus [4], 25%. On Vasopressin V1a receptor [12], the inhibition is 11%. Besides, the IC50 on Vasopressin V2 receptor [3] was 413 nM.
As to `Cc1ccn(-c2ccc(C(=O)N3Cc4cccnc4Nc4ccccc43)c(F)c2)n1`, the Activity in the assay on Rattus norvegicus [1] is reported as 272%; with Rattus norvegicus [4], 59%. At Vasopressin V2 receptor [3], this compound came in with an IC50 of 933 nM.
In the case of `Cc1n[nH]c(-c2ccc(C(=O)N3Cc4cccnc4Nc4ccccc43)c(Cl)c2)n1`, the Activity with Rattus norvegicus [1] came out at 516%; in the assay on Rattus norvegicus [4], 86%.
Consider `Cc1ccnn1-c1ccc(C(=O)N2Cc3cccnc3Nc3ccccc32)c(Cl)c1`, for which the Activity in the assay with Rattus norvegicus [1] is 189%; with Rattus norvegicus [4], 61%. This compound also had an IC50 at Vasopressin V2 receptor [3] of 390 nM.
For `Cc1ccn(-c2ccc(C(=O)N3Cc4cccnc4N(C)c4ccccc43)c(Cl)c2)n1`, the Activity with Rattus norvegicus [1] came out at 275%; in the assay on Rattus norvegicus [4], 71%. Further, the inhibition at Vasopressin V1a receptor [2] was 20%. Besides, on Vasopressin V2 receptor [3], the IC50 stood at 475 nM.
`Cc1ccn(-c2cc(F)ccc2C(=O)N2Cc3cccnc3Nc3ccccc32)n1`: the results for the Activity in the assay with Rattus norvegicus [1] and in the assay on Rattus norvegicus [4] were 177% and 63%, respectively. The inhibition on Vasopressin V2 receptor [6] came to 5%.
